Experimental data pooled from the literature.
Lines come from different studies, so protocols differ.
Target: Mitogen-activated protein kinase kinase kinase 6 (MAP3K6, Homo sapiens, UniProt O95382)
One construct used (O95382 1-1288): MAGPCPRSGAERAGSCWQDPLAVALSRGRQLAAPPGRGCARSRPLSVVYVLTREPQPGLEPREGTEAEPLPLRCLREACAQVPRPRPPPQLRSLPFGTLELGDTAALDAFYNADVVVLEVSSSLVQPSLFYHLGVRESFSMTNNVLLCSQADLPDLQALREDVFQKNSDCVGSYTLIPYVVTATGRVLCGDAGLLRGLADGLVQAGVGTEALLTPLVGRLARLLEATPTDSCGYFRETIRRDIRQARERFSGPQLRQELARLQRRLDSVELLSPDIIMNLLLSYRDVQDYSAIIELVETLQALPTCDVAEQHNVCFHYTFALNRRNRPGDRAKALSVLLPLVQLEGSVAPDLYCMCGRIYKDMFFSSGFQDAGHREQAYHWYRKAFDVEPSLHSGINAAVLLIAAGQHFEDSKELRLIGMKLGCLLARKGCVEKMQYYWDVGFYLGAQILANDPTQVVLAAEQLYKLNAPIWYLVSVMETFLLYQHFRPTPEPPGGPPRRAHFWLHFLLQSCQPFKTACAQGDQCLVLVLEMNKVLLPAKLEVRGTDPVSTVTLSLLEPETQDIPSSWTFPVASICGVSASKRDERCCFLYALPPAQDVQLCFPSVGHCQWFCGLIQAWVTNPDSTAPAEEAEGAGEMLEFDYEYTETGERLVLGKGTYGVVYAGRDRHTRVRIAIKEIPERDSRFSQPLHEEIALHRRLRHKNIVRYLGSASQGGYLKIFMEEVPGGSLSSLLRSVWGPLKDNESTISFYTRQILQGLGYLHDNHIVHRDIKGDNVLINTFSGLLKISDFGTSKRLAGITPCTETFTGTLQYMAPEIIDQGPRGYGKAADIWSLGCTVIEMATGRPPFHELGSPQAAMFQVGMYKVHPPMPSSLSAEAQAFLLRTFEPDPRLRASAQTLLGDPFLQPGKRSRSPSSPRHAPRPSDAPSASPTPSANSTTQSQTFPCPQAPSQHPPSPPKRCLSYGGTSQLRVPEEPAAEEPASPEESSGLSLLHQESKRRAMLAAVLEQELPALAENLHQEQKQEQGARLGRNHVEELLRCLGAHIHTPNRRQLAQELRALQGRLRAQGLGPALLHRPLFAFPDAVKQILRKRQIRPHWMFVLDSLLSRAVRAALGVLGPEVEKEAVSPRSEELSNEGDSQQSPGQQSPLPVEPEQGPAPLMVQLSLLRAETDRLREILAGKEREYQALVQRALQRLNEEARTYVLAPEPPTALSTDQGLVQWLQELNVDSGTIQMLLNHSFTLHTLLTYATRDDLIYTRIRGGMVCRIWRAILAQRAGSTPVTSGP

SMILES | test | setting | remaining binding
C[C@@H]1CCN(c2nccc(-c3cnn4ncccc34)n2)C1 | binding | 1 µM | 55%
CSc1cccnc1N1CCN(Cc2nc3ccccc3[nH]2)CC1 | cell-free assay, competition with immobilised ligand | 1 µM | 92%
CN(CCCC(F)(F)F)c1nccc(-c2cnn3ncccc23)n1 | binding | 1 µM | 100%
c1cncc(-c2cccc(Nc3nccc(NC4CCCCC4)n3)c2)c1 | binding, competition with immobilised ligand | 10 µM | 100%
COc1cnc(Nc2cccc(S(N)(=O)=O)c2)nc1N1CCN(c2ccccc2)CC1 | binding, competition with immobilised ligand | 1 µM | 93%
O=C(c1ccc(Nc2ncc(Cl)c(-c3cc4ccccc4s3)n2)cc1)N1CCC(N2CCCC2)CC1 | binding, competition with immobilised ligand | 1 µM | 80%
N#CC1(c2ccccn2)CCN(Cc2cc(C(=O)N3CCCC3)c(=O)n3ccccc23)CC1 | cell-free assay, competition with immobilised ligand | 1 µM | 100%
Nc1ncc2c(n1)-c1c([nH]c3ccc(C#CC4CC4)cc13)CCCC2 | binding, competition with immobilised ligand | 1 µM | 98%
CNC(=O)Nc1ccc2c(c1)CC[C@@]21OC(=O)N(CC(=O)N(Cc2ccc(F)cc2)[C@@H](C)C(F)(F)F)C1=O | cell-free assay, competition with immobilised ligand | 1 µM | 86%
O=C(c1ccc(Nc2ncc(Cl)c(-c3ccc(Cl)s3)n2)cc1)N1CCC(N2CCCC2)CC1 | binding, competition with immobilised ligand | 1 µM | 66%
CS(=O)(=O)N1CCCC(NC(=O)[C@H](CCC2CCCCC2)NC(=O)c2ccc(CNC(=O)c3cnc4ccccn34)cc2)C1 (stereo partly shown) | cell-free assay, competition with immobilised ligand | 0.1 µM | 100%
CN(c1nccc(-c2cnn3ncccc23)n1)C1CC1 | binding | 1 µM | 100%
FC(F)(F)Oc1cccc(-c2cnc3ccc(-c4ccncc4)nn23)c1 | cell-free assay, competition with immobilised ligand | 5 µM | 96%
O=C(NCCCN1CCOCC1)c1ccc(Nc2nccc(-c3cc4ccccc4s3)n2)cc1 | binding, competition with immobilised ligand | 1 µM | 98%
F[C@@H]1CCN(c2nccc(-c3cnn4ncccc34)n2)C1 | binding | 1 µM | 76%
CNC(=O)[C@@H]1CC[C@@H](n2c(-c3ccc4cnccc4c3)nc3ccc(C(=O)NCc4cccc(C(N)=O)c4)cc32)C1 | binding, competition with immobilised ligand | 1 µM | 100%
COc1ncc2cc3ccccc3nc2c1C#N | cell-free assay, competition with immobilised ligand | 5 µM | 100%
O=C(NCC1CCOCC1)c1n[nH]cc1NC(=O)c1c(F)cccc1F | binding, competition with immobilised ligand | 1 µM | 77%
CN([C@@H]1CCc2c(CC(=O)O)c3ccccc3n2C1)S(=O)(=O)c1ccc(F)cc1 | cell-free assay, competition with immobilised ligand | 1 µM | 80%
N[C@H]1CCN(c2nccc(-c3cnn4ncccc34)n2)C1 | binding | 1 µM | 82%
CN([C@@H]1CCc2c(CC(=O)O)c3cc(S(C)(=O)=O)ccc3n2C1)S(=O)(=O)c1ccc(F)cc1 | cell-free assay, competition with immobilised ligand | 1 µM | 89%
CN(C)c1nccc(-c2cnc3ncccn23)n1 | binding | 1 µM | 67%
